Measured values published in ChEMBL document CHEMBL1629545, “A morpholino oligomer targeting highly conserved internal ribosome entry site sequence is able to inhibit multiple species of picornavirus” (Antimicrob Agents Chemother, 2008).

Tests used:
Vero = test: Cytotoxicity against African green monkey Vero cells at 10 uM after 24 hrs by MTS assay; format: cell-based; settings: chlorocebus sabaeus
SK-N-MC = test: Cytotoxicity against human SK-N-MC cell at 10 uM after 24 hrs by MTS assay; format: cell-based
rhinovirus B14 = test: Antiviral activity against Human rhinovirus type 14 infected in Human HeLa cell assessed as log reduction in viral titer at 5 uM measured after 48 hrs post infection by plaque assay; format: functional, organism-based
Method in brief: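 HRV14 from an infectious clone was used to infect nearly confluent HeLa cells for 1 h at MOI 0.03. Cells were then kept in 10% calf serum medium with PPMO or water at 34°C. Supernatant titre at 48 h p.i. was measured by plaque assay at 34°C with 72 h plaque development. Two experiments were averaged.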

Poliovirus 1 = test: Antiviral activity against Human poliovirus type 1 infected in Human HeLa cells assessed as log reduction in viral titer at 5 uM measured after 24 hrs post infection by plaque assay; format: functional, organism-based
Method in brief: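 Nearly confluent HeLa cells were infected 1 h with a clinical PV1 isolate (passaged once in Vero and once in HeLa) at MOI 0.05. Inoculum was replaced by medium with 10% calf serum containing PPMO (2.5 or 5 μM) or water, at 37°C. Supernatant titre at 24 h p.i. was measured by plaque assay with 36 h plaque development.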

HeLa = test: Cytotoxicity against human HeLa cells at 1 to 10 uM after 24 hrs by MTS assay; format: cell-based
Method in brief: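 HeLa cells at ~80% confluence, uninfected, exposed to 1–100 μM PPMO or water (mock) in serum-free DMEM-F-12 (1:1) for 24 h. MTS reagent was added for 4 h and absorbance read at 492 nm. Viability was expressed as percent of water-treated cells (set to 100%), averaged over 12 wells.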

Cc1cn([C@H]2CN(P(=O)(OC[C@@H]3CN(P(=O)(OC[C@@H]4CNC[C@H](n5cnc6c(=O)[nH]c(N)nc65)O4)N(C)C)C[C@H](n4cnc5c(N)ncnc54)O3)N(C)C)C[C@@H](COP(=O)(N(C)C)N3C[C@@H](COP(=O)(N(C)C)N4C[C@@H](COP(=O)(N(C)C)N5C[C@@H](COP(=O)(N(C)C)N6C[C@@H](COP(=O)(N(C)C)N7C[C@@H](COP(=O)(N(C)C)N8C[C@@H](COP(=O)(N(C)C)N9C[C@@H](COP(=O)(N(C)C)N%10C[C@@H](COP(=O)(N(C)C)N%11C[C@@H](COP(=O)(N(C)C)N%12C[C@@H](COP(=O)(N(C)C)N%13C[C@@H](COP(=O)(N(C)C)N%14C[C@@H](COP(=O)(N(C)C)N%15C[C@@H](COP(=O)(N(C)C)N%16C[C@@H](COP(=O)(N(C)C)N%17C[C@@H](COP(=O)(N(C)C)N%18C[C@@H](COP(=O)(N(C)C)N%19C[C@@H](COP(=O)(N(C)C)N%20C[C@@H](COP(=O)(N(C)C)N%21C[C@@H](COP(=O)(N(C)C)N%22C[C@@H](COP(=O)(N(C)C)N%23C[C@@H](COP(=O)(N(C)C)N%24CCN(C(=O)[C@H](CS)NC(=O)[C@H](Cc%25ccccc%25)NC(=O)[C@H](Cc%25ccccc%25)NC(=O)[C@H](CCCNC(=N)N)NC(=O)[C@H](CCCNC(=N)N)NC(=O)[C@H](CCCNC(=N)N)NC(=O)[C@H](CCCNC(=N)N)NC(=O)[C@H](CCCNC(=N)N)NC(=O)[C@H](CCCNC(=N)N)NC(=O)[C@H](CCCNC(=N)N)NC(=O)[C@H](CCCNC(=N)N)NC(=O)[C@@H](N)CCCNC(=N)N)CC%24)O[C@@H](n%24cnc%25c(=O)[nH]c(N)nc%25%24)C%23)O[C@@H](n%23cnc%24c(N)ncnc%24%23)C%22)O[C@@H](n%22cnc%23c(=O)[nH]c(N)nc%23%22)C%21)O[C@@H](n%21cnc%22c(N)ncnc%22%21)C%20)O[C@@H](n%20cnc%21c(N)ncnc%21%20)C%19)O[C@@H](n%19cnc%20c(N)ncnc%20%19)C%18)O[C@@H](n%18ccc(N)nc%18=O)C%17)O[C@@H](n%17cnc%18c(N)ncnc%18%17)C%16)O[C@@H](n%16ccc(N)nc%16=O)C%15)O[C@@H](n%15cnc%16c(=O)[nH]c(N)nc%16%15)C%14)O[C@@H](n%14cnc%15c(=O)[nH]c(N)nc%15%14)C%13)O[C@@H](n%13cnc%14c(N)ncnc%14%13)C%12)O[C@@H](n%12ccc(N)nc%12=O)C%11)O[C@@H](n%11cnc%12c(N)ncnc%12%11)C%10)O[C@@H](n%10ccc(N)nc%10=O)C9)O[C@@H](n9ccc(N)nc9=O)C8)O[C@@H](n8ccc(N)nc8=O)C7)O[C@@H](n7cnc8c(N)ncnc87)C6)O[C@@H](n6cnc7c(N)ncnc76)C5)O[C@@H](n5cnc6c(N)ncnc65)C4)O[C@@H](n4cnc5c(=O)[nH]c(N)nc54)C3)O2)c(=O)[nH]c1=O (stereo not given in full)
Activity (Vero): Non-toxic | Activity (SK-N-MC): Non-toxic | FC (rhinovirus B14): 2 | FC (Poliovirus 1): 2 | Activity (HeLa): Non-toxic
